Laboratory results as given in PubChem BioAssay AID652011 (Sanford-Burnham Center for Chemical Genomics, 2013).
Values joined by “and” are separate entries in the source; they are usually repeats but may differ in a detail not shown here. Identical values can stand only once.

Target: Endothelial PAS domain-containing protein 1 (Homo sapiens) (UniProt Q99814)
Experiment: HIF-1a and HIF-2a reporter inhibitors, SAR follow-up, cell-based, luminescence, MIAPaCa-2, 786-0, panel (AID 652011)
Conditions: MIAPaCa-2/PANC HIF reporter, luciferase luminescence, desferoxamine, overnight, HIF2a PANC, run 1; at 99 µM (top of the series)
Procedure, shortened: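 Detection: luminescence, One-Glo; Reagent: desferoxamine; Incubation: overnight seeding and compound exposure, 37 °C, 5% CO2, 10-min detection.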

Chain of Endothelial PAS domain-containing protein 1 (Homo sapiens) (Q99814 whole entry, looked up, the tested form may be a part): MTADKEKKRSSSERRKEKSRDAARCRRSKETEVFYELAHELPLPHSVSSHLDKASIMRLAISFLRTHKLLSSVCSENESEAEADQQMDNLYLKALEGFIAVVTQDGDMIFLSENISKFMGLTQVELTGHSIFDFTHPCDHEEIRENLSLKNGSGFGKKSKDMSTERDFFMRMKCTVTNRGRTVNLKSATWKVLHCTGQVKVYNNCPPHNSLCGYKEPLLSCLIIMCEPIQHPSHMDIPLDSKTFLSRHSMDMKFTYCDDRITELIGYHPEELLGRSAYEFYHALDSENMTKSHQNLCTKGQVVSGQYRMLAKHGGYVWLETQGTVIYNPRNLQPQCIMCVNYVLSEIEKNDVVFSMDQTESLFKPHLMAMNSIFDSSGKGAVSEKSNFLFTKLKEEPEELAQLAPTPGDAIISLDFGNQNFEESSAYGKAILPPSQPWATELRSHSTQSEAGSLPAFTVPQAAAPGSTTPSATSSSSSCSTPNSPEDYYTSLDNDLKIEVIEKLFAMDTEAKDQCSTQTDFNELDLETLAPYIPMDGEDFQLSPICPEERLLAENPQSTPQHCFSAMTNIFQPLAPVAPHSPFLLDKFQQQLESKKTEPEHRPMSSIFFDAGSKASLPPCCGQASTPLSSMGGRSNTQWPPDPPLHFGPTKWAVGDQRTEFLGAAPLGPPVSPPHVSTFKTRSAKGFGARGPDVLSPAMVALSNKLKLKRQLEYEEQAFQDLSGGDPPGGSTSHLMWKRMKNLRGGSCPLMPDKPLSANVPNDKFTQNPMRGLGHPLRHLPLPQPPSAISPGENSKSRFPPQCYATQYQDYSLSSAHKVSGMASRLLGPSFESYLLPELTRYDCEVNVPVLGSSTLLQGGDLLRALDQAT

Structure (SMILES) | inhibition
CNC(=O)CCc1nc(-c2ccccc2)no1 | 11.4% and 50.7%
CNC(=O)CCc1nc(-c2ccc(C(C)(C)C)cc2)no1 | 65.3%
CC(C)(C)c1ccc(-c2noc(CCC(=O)Nc3cccc([N+](=O)[O-])c3)n2)cc1 | 89.8%
CCNC(=O)CCc1nc(-c2ccccc2)no1 | 21.2%
CCc1ccc(-c2noc(CCC(=O)NC)n2)cc1 | 1.82%
CC(C)(C)c1ccc(-c2noc(CCC(=O)N3CCCCC3)n2)cc1 | 103%
CC(C)(C)c1ccc(-c2noc(CCC(=O)NCC3CCCO3)n2)cc1 (stereo unspecified) | 53.5%
CCNC(=O)CCc1nc(-c2ccc(CC)cc2)no1 | -29.7%
C=CCNC(=O)CCc1nc(-c2ccc(C(C)(C)C)cc2)no1 | 56.7%
CC(C)(C)c1ccc(-c2noc(CCC(=O)Nc3cccnc3)n2)cc1 | 118%
CCCCc1ccc(-c2noc(CCC(=O)NC3CC3)n2)cc1 | -40.8%
CCOc1ccc(-c2noc(CCC(=O)NC)n2)cc1 | 112%
CCOc1ccc(-c2noc(CCC(=O)O)n2)cc1 | 109%
CNC(=O)CCc1nc(-c2ccc(Cl)cc2)no1 | 13.4%
O=C(CCc1nc(-c2ccccc2)no1)NC1CC1 | 66%
CC(C)c1ccc(-c2noc(CCC(=O)NC3CC3)n2)cc1 | -39.8%
CCNC(=O)CCc1nc(-c2cccc(C)c2)no1 | -22.1%
CCCCc1ccc(-c2noc(CCC(=O)NCC)n2)cc1 | -29.8%
CC(C)(C)c1ccc(-c2noc(CCC(=O)NCc3ccco3)n2)cc1 | 86.1% and 78.5%
CC(C)(C)c1ccc(-c2noc(CCC(=O)NC3CCC3)n2)cc1 | 108%
CCCNC(=O)CCc1nc(-c2ccc(C(C)(C)C)cc2)no1 | 7.88%
